Screens deposited in PubChem BioAssay by several laboratories.
BaF3 tox = reduces parental Ba/F3 cell viability, JAK2V617F counter-screen | inhibition, % at 5.6 µM | 1.1% of 220,000 active | CellTiter-Glo ATP luminescence;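 active means inhibition above a per-campaign cutoff, the mean inhibition of all tested compounds plus 3 SD, cut at about 27% in these data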;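 further: 0% = DMSO wells and 100% = JAK Inhibitor I control wells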
bCat nuc transl = alters nuclear translocation of beta-catenin in HeLa cells; immunofluorescence imaging; nuclear translocation activity, % at 5 µM; 0.3% of 190,000 active; AID 1665;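 active means nuclear translocation activity above 50% at 5 µM, with a well cell count of 50 or more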;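 further: per-cell ratio of nuclear to cytoplasmic median beta-catenin stain intensity; plate controls were DMSO negative control for no effect and GSK-3 inhibitor IX positive control for full effect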
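Technique: fluorescence imaging of beta-catenin antibody stain plus DAPI / Material: human HeLa cell line / Incubation: compound treatment 24 h, 37°C, 5% CO2 / Read-out basis: % activation of per-cell nuclear versus cytoplasmic median beta-catenin signal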
APP 5UTR inh = APP translation inhibition; SH-SY5Y APP 5'UTR-luciferase reporter, luminescence; 0.82% of 190,000 active; inhibition, % at 2 µM; AID 1285;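 active means inhibition above a set limit, derived from the sample mean plus 3 SD, cut at about 45% in these data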
Ba/F3 V617F tox = lowers viability of Ba/F3 cells expressing EpoR and JAK2V617F | ATP luminescence | 1.1% of 220,000 active | inhibition, % at 5.6 µM | AID 1446;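 active means inhibition above the campaign mean plus 3 SD over all tested compounds, cut at about 24% in these data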;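 further: cytokine-independent growth of Ba/F3 cells driven by EpoR plus mutant JAK2; 0% = DMSO-treated cells and 100% = JAK inhibitor I control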
IEC-6 cytotox = kills IEC-6 intestinal cells in KLF5 counter-screen; IEC-6 cytotoxicity, luminescence viability; 0.78% of 290,000 active; inhibition, % at 5 µM; in the data active means inhibition above about 22%;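 further: 0% = plate median of test compound wells and 100% = cytotoxic reference compound wells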
MT stabilizer = microtubule stabilization, imaging screen | HeLa tubulin immunostaining HCS, 24 h; share of cells brighter than vehicle mean+2SD | 0.83% of 200,000 active | % tubulin-high responders, % at 10 µM;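 active means plate Z-score above 3 for both tubulin-high and condensed-nucleus cell shares, with cell loss under 80%, at 10 µM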;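 further: anti alpha tubulin signal scored within the nucleus-defined area of each cell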
* marks the source's active call; other numbers are inactive results; ? = inconclusive; . = not tested or not shown. Hits are enriched below; roughly 2.2% of the tested compounds scored in any of these assays.

SMILES | BaF3 tox | bCat nuc transl | APP 5UTR inh | Ba/F3 V617F tox | IEC-6 cytotox | MT stabilizer
CN(C)c1ccc(/C=N/OC(=O)Nc2ccccc2Cl)cc1 | 1.0 | 0.4 | -5.3 | -0.4 | -0.5 | 31.0*
C=C(C)CSc1nc2ccccc2[nH]1 | 88.8* | -1.0 | -16.1 | -1.6 | 4.7 | 3.4
CC(OC(=O)C1=NNC(=O)CC1)C(=O)Nc1ncc(Cl)cc1Cl (stereo not given) | 80.6* | -2.6 | 14.4 | 1.3 | -3.3 | 1.9
CC1CCN(C(=O)Cn2c(=O)n(Cc3ccco3)c(=O)c3sccc32)CC1 | . | . | . | . | 2.3 | .
CCOC(=O)c1ccc2c(c1)n(CC)c(/C=C/Nc1ccccc1)[n+]2CC | 50.1* | -1.6 | -0.9 | 35.6* | 0.2 | 1.8
CCOCCCNC(=O)c1ccc2c(c1)N=C(CC)c1cc(Br)ccc1S2 | 95.0* | 51.5* | 94.4* | 92.1* | 93.4* | 4.7
CCCCC(=O)NC(c1ccc(C(C)C)cc1)c1ccc2cccnc2c1O (stereo not given) | . | . | . | . | 15.9 | .
O=C(C[n+]1cc(-c2ccccc2)n2c1CCC2)c1cccs1 | 39.0* | 0.1 | -9.6 | 25.6* | -9.5 | 3.1
COc1cc(Cn2c(-c3nonc3N)nc3ccccc32)ccc1C | 2.7 | . | 89.6* | 1.4 | 9.7 | 15.4
CCOC(=O)c1sc(C)c(C(=O)NC2CCCCC2)c1N | 6.5 | 118.5* | -12.5 | 0.9 | -1.3 | 3.1
Cc1ccc(OCc2nc(C#N)c(NCc3ccc4c(c3)OCO4)o2)cc1 | 0.2 | 2.0 | 67.0* | -2.4 | 5.0 | 2.1
Cc1ccc(C(=O)N2CCN(c3ncccn3)CC2)cc1 | . | . | . | . | -0.8 | .
O=C(Nc1ccc(N2CCOCC2)cc1)C1(c2ccc(Cl)cc2)CCC1 | 3.4 | -0.5 | -10.6 | -1.9 | -5.3 | 9.9*
Cc1cc(C(=O)O)cc(S(=O)(=O)NNC(=O)c2cccs2)c1C | . | . | . | . | -1.8 | .
O=C(Nc1ccc(Cl)cc1)Nc1ccccc1NS(=O)(=O)c1cccs1 | 62.2* | -1.2 | -9.3 | 1.9 | -4.1 | 3.7
CCCC[C@@H](CNC)NC[C@H](NCCCCC1CCCCC1)C(C)C | . | . | . | . | -4.1 | .
COc1ccccc1/C=C/CN1CCC(n2nccc2NC(=O)C2CC2)CC1 | . | . | . | . | -4.6 | .
CSC1=NSC2=NC(=O)/C(=C\c3ccc(OC(=O)c4ccco4)cc3)C(=N)N12 | . | . | . | . | 1.9 | .
O=C(N/N=C/c1ccco1)c1ccc(Br)o1 | 96.0* | -0.9 | -2.3 | -4.7 | -1.2 | 2.7
COc1ccc(NC(=O)c2ccc(NS(=O)(=O)c3c(C)noc3C)cc2)cc1OC | 96.5* | -0.8 | 18.5 | -0.4 | -13.4 | 1.1
O=C(CP(=O)(c1ccccc1)c1ccccc1)Nc1nc2ccc(Cl)cc2s1 | 2.2 | 0.5 | . | 0.1 | 0.7 | .
CCN(Cc1ccccc1)S(=O)(=O)c1ccc(S(=O)(=O)N(Cc2ccccn2)Cc2ccco2)cc1 | 0.9 | -2.0 | 7.7 | -3.6 | 0.2 | 1.4
NC(=O)c1cc(S(=O)(=O)NCc2ccc(Br)cc2)cs1 | . | . | . | . | -0.7 | .
COc1cccc2c1C(=O)c1c(O)c3c(c(O)c1C2=O)C[C@@](O)(C(=O)CO)C[C@@H]3O[C@H]1C[C@H](N)[C@H](O)[C@H](C)O1 | 101.0* | ? | 94.6* | 101.8* | 93.8* | 80.9
COc1ccc(-c2oc3ccc(-c4cc(OC)c(OC)c(OC)c4)cc3c2C#Cc2ccsc2)cc1 | . | . | . | . | -1.6 | .
SMILES | BaF3 tox | bCat nuc transl | APP 5UTR inh | Ba/F3 V617F tox | IEC-6 cytotox | MT stabilizer
CSc1ccc(C(=O)C2CCCN(Cc3ccc(N4CCNC4=O)cc3)C2)cc1 (stereo not given) | 3.4 | 6.6 | -4.8 | 1.3 | 2.2 | 13.9*
COC1CCCN(Cc2cn(C)nc2-c2ccc(Oc3ccccc3)cc2)C1 (stereo not given) | 7.4 | 2.3 | 11.5 | 3.8 | 3.9 | 2.6
Cc1nnsc1C(=O)N/N=C/c1ccc(OC(F)(F)F)cc1 | 7.0 | -1.9 | 0.2 | -1.5 | -5.9 | 3.2
CC1(C)Cc2c(cnn2-c2ccccc2)C(NC(=O)CCCN2CCCCC2=O)C1 (stereo not given) | . | . | . | . | -0.3 | .
COc1cc(NC(=O)N2CCNC2=O)cc(C(=O)Nc2cccc(C(F)(F)F)c2)c1 | . | 54.8* | . | . | . | .
O=C(c1ccc(F)cc1)C(CN1CCOCC1)c1ccccc1 (stereo not given) | 5.0 | 0.2 | 94.8* | 7.7 | -2.9 | 10.3
Cc1ccc(C(C)c2c(C)c([N+](=O)[O-])cc(C)c2[N+](=O)[O-])cn1 (stereo not given) | . | . | . | . | 0.8 | .
Oc1ccccc1N=Nc1ccccc1O | 2.6 | 3.0 | 83.1* | 6.1 | -2.7 | 12.1
O=C(NNc1c2ccccc2nc2ccccc12)c1ccc(O)cc1 | 65.0* | 2.9 | 6.2 | 49.2* | 4.3 | 3.9
CCn1c(/C=C/Nc2ccccc2)[n+](CC)c2ccc(Cl)cc21 | 12.0 | 0.4 | 3.1 | 6.1 | -7.7 | 5.4
Cc1csc2nc(CN3CCN(CC(=O)N(C)C)CC3)cc(=O)n12 | . | . | . | . | -3.8 | .
Cc1c(C(=O)C(=O)N2CCN(C)CC2)c2ccccc2n1C | 0.2 | -4.6 | -0.7 | 0.7 | -0.1 | 2.4
Nc1c(Cl)ncnc1N/N=C/c1cccnc1 | 19.1 | 0.4 | . | 3.8 | 0.7 | .
Cc1ccc(S(=O)(=O)Cc2ccc(C(=O)N3CCN(c4ccc(F)cc4)CC3)o2)cc1 | -0.3 | . | -1.5 | -1.5 | 5.0 | 23.6*
Cc1cccc(NC(=S)NNC(=O)c2ccccc2OC(F)F)c1 | 2.3 | 2.3 | -3.4 | 1.7 | 3.8 | 2.7
N=c1ccn(Cc2ccc(Cl)c(Cl)c2)cc1 | 75.5* | -2.8 | -15.2 | 89.0* | 6.0 | 4.1
O=C(O)CCCNC(=O)c1nn(Cc2ccccc2)c(=O)c2ccccc12 | . | . | . | . | 9.0 | .
CCC(Cc1ccccc1)NC(=O)C1CCN(S(=O)(=O)c2ccc3c(c2)CC(C)N3C(C)=O)CC1 (stereo not given) | . | . | . | . | 8.7 | .
CCCCCC(O)(c1ccc(OCC)cc1)C(CN1CCOCC1)c1ccccc1 (stereo not given) | . | . | . | . | -2.4 | .
CC(C(=O)Nc1ccc(Cl)cc1Cl)N1C(=O)NC2(CCCC2)C1=O (stereo not given) | . | . | . | . | 7.2 | .
OC(COC(c1ccccc1)c1ccccc1)CN1CCOCC1 (stereo not given) | 81.2* | 1.5 | -8.0 | -1.3 | -1.5 | 3.9
Cc1ccc(NC(=O)c2ccc(NS(=O)(=O)c3c(C)noc3C)cc2)cc1C | 1.6 | -0.9 | -9.1 | 0.1 | 5.6 | 3.8
C/C(=N\NC(=O)c1ccccc1O)c1ccc(Br)s1 | 4.7 | 0.1 | -24.0 | -0.2 | -5.1 | 1.3
COc1cc(/C=N/NC(N)=S)ccc1OCc1ccc(C)cc1 | 48.5* | . | -19.4 | 60.2* | 4.7 | 3.8
COc1ccc(OCC(=O)Nc2ccc(N3CCN(C(=O)c4ccco4)CC3)cc2)cc1 | 89.9* | 0.3 | -22.4 | 5.1 | 0.9 | 3.2
COc1ccc(CCC(=O)N/N=C(\C)c2ccc3c(c2)OCO3)cc1 | . | . | . | . | -2.6 | .
